# Data: ChEMBL document CHEMBL4382248, “Optimization of a 1,3,4-oxadiazole series for inhibition of Ca2+/calmodulin-stimulated activity of adenylyl cyclases 1 and 8 for the treatment of chronic pain” (Eur J Med Chem, 2019)
# pIC50: −log10 of the molar value.
# Test system: not listed separately
# Experiment: Cytotoxicity against HEK293 cells expressing human AC1 at 30 uM preincubated for 30 mins followed by A23187 stimulation and measured after 1 hr by CellTiter-Glo luminescent cell viability assay relative to control
# Assay type: cell-based
# Details: HEK293 cells expressing human AC1, read-out: Activity
# How it was run: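 Cytotoxicity in HEK lines stably expressing AC1 or AC8: single 30 µM dose, 90 min incubation. Viability was read by luminescent ATP reporter as % of DMSO-treated (100%) and Triton-X-treated (0%) controls.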
row,SMILES,"viability at 1 h, 30 µM"
1,O=C(Nc1nnc(-c2ccc(F)cc2)o1)c1ccc(F)cc1,100%
2,COc1ccc(C(=O)Nc2nnc(C3CCCCC3)o2)cc1,82%
3,O=C(Nc1nnc(-c2ccc(F)cc2)o1)c1cccc(F)c1,104%
4,COc1ccc(C(=O)Nc2nnc(-c3cccs3)o2)cc1,97%
5,COc1cccc(C(=O)Nc2nnc(-c3ccc4c(c3)OCCO4)o2)c1,103%
6,O=C(Nc1nnc(-c2ccc3c(c2)CCCC3)o1)c1ccccc1,84 to 124%
7,Cc1ccc(C(=O)Nc2nnc(-c3ccc4c(c3)CCCC4)o2)cc1C(F)(F)F,115%
8,O=C(Nc1nnc(C2CCCCC2)o1)c1ccc(F)cc1,95%
9,O=C(Nc1nnc(C2CCCCC2)o1)c1ccc(Cl)cc1,89%
10,O=C(Nc1nnc(-c2ccc3c(c2)CCCC3)o1)c1ccc(Br)cc1,113 to 115%
11,Cc1ccc(C(=O)Nc2nnc(-c3ccc4c(c3)OCCO4)o2)cc1,98%
12,Cc1ccc(C(=O)Nc2nnc(-c3ccc(F)cc3)o2)cc1C,95%
13,CSc1cccc(C(=O)Nc2nnc(-c3ccc4c(c3)OCCO4)o2)c1,109%
14,CC(C)Oc1ccc(C(=O)Nc2nnc(-c3ccc4c(c3)OCCO4)o2)cc1,160%
15,O=C(Nc1nnc(-c2ccc(F)cc2)o1)c1ccccc1,87%
16,O=C(Nc1nnc(C2CCCCC2)o1)c1cccc(F)c1,87%

row,SMILES,"viability at 1 h, 30 µM"
1,CC(C)Oc1ccc(C(=O)Nc2nnc(-c3ccc4c(c3)CCCC4)o2)cc1,124 to 129%
2,Cc1ccc(C(=O)Nc2nnc(-c3ccc4c(c3)OCCO4)o2)cc1C,113%
3,COc1ccc(C(=O)Nc2nnc(-c3ccc(F)cc3)o2)cc1,82%
4,CC(C)Oc1ccc(C(=O)Nc2nnc(-c3cccs3)o2)cc1,73 to 81%
5,CC(C)Oc1ccc(C(=O)Nc2nnc(C3CCCCC3)o2)cc1,99%
6,O=C(Nc1nnc(-c2ccc(F)cc2)o1)c1ccc(S(=O)(=O)N2CCCCC2)cc1,119%
7,Cc1ccc(C(=O)Nc2nnc(-c3ccc(F)cc3)o2)cc1,104%
8,Cc1ccc(C(=O)Nc2nnc(C3CCCCC3)o2)cc1C(F)(F)F,139%
9,O=C(Nc1nnc(C2CCCCC2)o1)c1ccc(Br)cc1,108%
10,Cc1ccc(C(=O)Nc2nnc(-c3ccc4c(c3)CCCC4)o2)cc1,107 to 123%
11,O=C(Nc1nnc(C2CCCCC2)o1)c1ccccc1,87%
12,O=C(Nc1nnc(-c2ccc(F)cc2)o1)c1ccc(Cl)cc1,84%
13,O=C(Nc1nnc(-c2cccs2)o1)c1ccc(Br)cc1,110%
14,O=C(Nc1nnc(-c2ccc(F)cc2)o1)c1ccc(-c2ccccc2)cc1,114%
15,Cc1ccc(C(=O)Nc2nnc(C3CCCCC3)o2)cc1,111%
16,Cc1cc(C(=O)Nc2nnc(C3CCCCC3)o2)cc(C(F)(F)F)c1,125%

# Target: Adenylate cyclase type 8 (Homo sapiens, UniProt P40145)
# Experiment: Inhibition of human AC8 expressed in HEK293 cells assessed as decrease in A23187-stimulated cAMP accumulation at 30 uM preincubated for 30 mins followed by A23187 stimulation and measured after 1 hr by fluorescence assay relative to control
# Assay type: cell-based
# Details: not given
# How it was run: (§1)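 HEK cells stably expressing AC1 or AC8; Ca2+/calmodulin-stimulated cAMP accumulation measured. Dose-response curves began at 30 µM. […] Values are the mean and SEM of three independent experiments.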
# Sequence of Adenylate cyclase type 8 (P40145 whole entry): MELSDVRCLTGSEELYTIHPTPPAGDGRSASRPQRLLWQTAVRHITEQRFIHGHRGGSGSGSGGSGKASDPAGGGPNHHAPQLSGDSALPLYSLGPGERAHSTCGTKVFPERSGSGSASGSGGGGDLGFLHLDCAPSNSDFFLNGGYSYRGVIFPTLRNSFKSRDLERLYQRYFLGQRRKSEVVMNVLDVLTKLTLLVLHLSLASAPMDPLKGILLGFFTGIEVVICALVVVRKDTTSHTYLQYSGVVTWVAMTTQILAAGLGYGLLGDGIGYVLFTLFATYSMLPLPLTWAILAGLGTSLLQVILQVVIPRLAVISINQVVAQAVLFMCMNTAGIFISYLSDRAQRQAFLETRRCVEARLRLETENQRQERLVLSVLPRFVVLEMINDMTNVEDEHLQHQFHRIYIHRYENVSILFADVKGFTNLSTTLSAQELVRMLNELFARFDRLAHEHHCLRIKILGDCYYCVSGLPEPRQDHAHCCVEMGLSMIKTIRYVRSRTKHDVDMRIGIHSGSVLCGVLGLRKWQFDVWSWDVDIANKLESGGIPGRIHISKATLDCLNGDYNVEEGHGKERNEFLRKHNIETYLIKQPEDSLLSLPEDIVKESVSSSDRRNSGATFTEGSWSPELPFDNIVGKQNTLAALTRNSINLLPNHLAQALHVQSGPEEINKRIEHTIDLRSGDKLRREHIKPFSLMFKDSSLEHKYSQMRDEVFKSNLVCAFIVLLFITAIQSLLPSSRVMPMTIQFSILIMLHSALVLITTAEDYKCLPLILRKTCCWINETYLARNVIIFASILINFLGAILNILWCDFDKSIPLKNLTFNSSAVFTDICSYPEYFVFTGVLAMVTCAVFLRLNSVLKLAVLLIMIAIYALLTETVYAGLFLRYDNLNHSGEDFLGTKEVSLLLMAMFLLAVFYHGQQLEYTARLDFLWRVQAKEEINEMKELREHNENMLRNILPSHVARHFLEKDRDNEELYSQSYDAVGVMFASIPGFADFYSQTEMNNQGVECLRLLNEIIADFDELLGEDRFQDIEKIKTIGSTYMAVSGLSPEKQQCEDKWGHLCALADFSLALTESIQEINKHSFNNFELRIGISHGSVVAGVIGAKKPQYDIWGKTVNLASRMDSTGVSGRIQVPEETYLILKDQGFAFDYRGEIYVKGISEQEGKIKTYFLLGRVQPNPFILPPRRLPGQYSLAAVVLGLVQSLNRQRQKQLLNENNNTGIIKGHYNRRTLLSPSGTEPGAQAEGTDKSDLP
row,SMILES,inhibition
1,O=C(Nc1nnc(-c2ccc(F)cc2)o1)c1ccc(F)cc1,14%
2,COc1ccc(C(=O)Nc2nnc(C3CCCCC3)o2)cc1,6%
3,O=C(Nc1nnc(-c2ccc(F)cc2)o1)c1cccc(F)c1,35%
4,COc1ccc(C(=O)Nc2nnc(-c3cccs3)o2)cc1,10%
5,COc1cccc(C(=O)Nc2nnc(-c3ccc4c(c3)OCCO4)o2)c1,18%
6,O=C(Nc1nnc(C2CCCCC2)o1)c1ccc(F)cc1,7%
7,O=C(Nc1nnc(C2CCCCC2)o1)c1ccc(Cl)cc1,10%
8,Cc1ccc(C(=O)Nc2nnc(-c3ccc4c(c3)OCCO4)o2)cc1,25%
9,Cc1ccc(C(=O)Nc2nnc(-c3ccc(F)cc3)o2)cc1C,42%
10,CSc1cccc(C(=O)Nc2nnc(-c3ccc4c(c3)OCCO4)o2)c1,37%
11,CC(C)Oc1ccc(C(=O)Nc2nnc(-c3ccc4c(c3)OCCO4)o2)cc1,39%
12,O=C(Nc1nnc(-c2ccc(F)cc2)o1)c1ccccc1,8%
13,O=C(Nc1nnc(C2CCCCC2)o1)c1cccc(F)c1,11%
14,COc1ccc(C(=O)Nc2nnc(-c3ccc(F)cc3)o2)cc1,20%
15,CC(C)Oc1ccc(C(=O)Nc2nnc(-c3cccs3)o2)cc1,24 to 35%
16,CC(C)Oc1ccc(C(=O)Nc2nnc(C3CCCCC3)o2)cc1,35%
17,O=C(Nc1nnc(-c2ccc(F)cc2)o1)c1ccc(S(=O)(=O)N2CCCCC2)cc1,38%
18,Cc1ccc(C(=O)Nc2nnc(-c3ccc(F)cc3)o2)cc1,31%
19,O=C(Nc1nnc(C2CCCCC2)o1)c1ccccc1,2%
20,O=C(Nc1nnc(-c2ccc(F)cc2)o1)c1ccc(Cl)cc1,11%
21,O=C(Nc1nnc(-c2cccs2)o1)c1ccc(Br)cc1,41%
22,Cc1ccc(C(=O)Nc2nnc(C3CCCCC3)o2)cc1,1%

# Target: Adenylate cyclase type 5 (Homo sapiens) (UniProt O95622)
# Experiment: Inhibition of human AC5 expressed in HEK293 cells assessed as forskolin-stimulated cAMP accumulation at 30 uM preincubated for 30 mins followed by forskolin stimulation and measured after 1 hr by fluorescence assay relative to control
# Assay type: cell-based
# Parameters: scale not given: the % may be the effect or the level left
# Details: not given
# How it was run: (§2)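 Group 2 AC2 (PKC-stimulated) or group 3 AC (forskolin-stimulated) cells were exposed to a single 30 µM dose (n = 3). cAMP activity was normalized to DMSO controls set as 100%.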
# Sequence of Adenylate cyclase type 5 (Homo sapiens) (O95622 whole entry, looked up): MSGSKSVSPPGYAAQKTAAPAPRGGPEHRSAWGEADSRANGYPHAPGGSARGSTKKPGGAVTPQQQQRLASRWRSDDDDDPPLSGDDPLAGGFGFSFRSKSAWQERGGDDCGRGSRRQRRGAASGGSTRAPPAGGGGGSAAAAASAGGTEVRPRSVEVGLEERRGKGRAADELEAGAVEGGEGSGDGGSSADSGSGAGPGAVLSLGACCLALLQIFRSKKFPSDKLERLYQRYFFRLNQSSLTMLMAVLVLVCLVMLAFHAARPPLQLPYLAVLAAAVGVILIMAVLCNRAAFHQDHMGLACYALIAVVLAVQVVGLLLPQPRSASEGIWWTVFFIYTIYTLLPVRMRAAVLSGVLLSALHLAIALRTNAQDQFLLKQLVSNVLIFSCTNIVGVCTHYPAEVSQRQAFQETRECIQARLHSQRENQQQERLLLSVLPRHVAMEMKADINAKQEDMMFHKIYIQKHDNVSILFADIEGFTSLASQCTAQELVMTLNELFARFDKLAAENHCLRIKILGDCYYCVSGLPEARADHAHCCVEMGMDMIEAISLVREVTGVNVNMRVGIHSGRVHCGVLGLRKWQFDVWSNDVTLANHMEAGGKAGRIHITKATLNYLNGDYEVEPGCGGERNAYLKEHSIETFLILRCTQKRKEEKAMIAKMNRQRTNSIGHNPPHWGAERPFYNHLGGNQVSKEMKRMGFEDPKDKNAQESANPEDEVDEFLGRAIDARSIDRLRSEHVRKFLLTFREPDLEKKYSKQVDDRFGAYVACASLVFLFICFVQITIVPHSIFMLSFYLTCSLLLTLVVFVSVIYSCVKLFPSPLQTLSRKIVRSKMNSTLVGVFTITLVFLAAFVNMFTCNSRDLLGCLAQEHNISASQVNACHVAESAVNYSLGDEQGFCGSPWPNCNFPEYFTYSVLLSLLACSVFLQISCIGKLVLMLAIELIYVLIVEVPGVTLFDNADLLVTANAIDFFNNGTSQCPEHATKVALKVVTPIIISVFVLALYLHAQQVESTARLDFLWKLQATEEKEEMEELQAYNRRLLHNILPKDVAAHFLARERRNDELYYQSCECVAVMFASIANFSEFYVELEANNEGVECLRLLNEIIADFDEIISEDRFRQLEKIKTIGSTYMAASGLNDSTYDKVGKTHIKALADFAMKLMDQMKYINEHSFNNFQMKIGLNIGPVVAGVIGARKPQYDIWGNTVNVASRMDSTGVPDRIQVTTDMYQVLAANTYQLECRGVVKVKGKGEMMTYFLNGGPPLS
row,SMILES,Activity
1,O=C(Nc1nnc(-c2ccc3c(c2)CCCC3)o1)c1ccc(Br)cc1,215%
2,Cc1ccc(C(=O)Nc2nnc(-c3ccc4c(c3)OCCO4)o2)cc1,194%
3,Cc1ccc(C(=O)Nc2nnc(-c3ccc(F)cc3)o2)cc1,170%
4,Cc1ccc(C(=O)Nc2nnc(-c3ccc4c(c3)CCCC4)o2)cc1,139%

# Target: Adenylate cyclase type 1 (Homo sapiens, UniProt Q08828)
# Experiment: Inhibition of human AC1 expressed in HEK293 cells assessed as decrease in A23187-stimulated cAMP accumulation preincubated for 30 mins followed by A23187 stimulation and measured after 1 hr by fluorescence assay
# Assay type: cell-based
# Details: not given
# How it was run: as §1
# Sequence of Adenylate cyclase type 1 (Q08828 whole entry): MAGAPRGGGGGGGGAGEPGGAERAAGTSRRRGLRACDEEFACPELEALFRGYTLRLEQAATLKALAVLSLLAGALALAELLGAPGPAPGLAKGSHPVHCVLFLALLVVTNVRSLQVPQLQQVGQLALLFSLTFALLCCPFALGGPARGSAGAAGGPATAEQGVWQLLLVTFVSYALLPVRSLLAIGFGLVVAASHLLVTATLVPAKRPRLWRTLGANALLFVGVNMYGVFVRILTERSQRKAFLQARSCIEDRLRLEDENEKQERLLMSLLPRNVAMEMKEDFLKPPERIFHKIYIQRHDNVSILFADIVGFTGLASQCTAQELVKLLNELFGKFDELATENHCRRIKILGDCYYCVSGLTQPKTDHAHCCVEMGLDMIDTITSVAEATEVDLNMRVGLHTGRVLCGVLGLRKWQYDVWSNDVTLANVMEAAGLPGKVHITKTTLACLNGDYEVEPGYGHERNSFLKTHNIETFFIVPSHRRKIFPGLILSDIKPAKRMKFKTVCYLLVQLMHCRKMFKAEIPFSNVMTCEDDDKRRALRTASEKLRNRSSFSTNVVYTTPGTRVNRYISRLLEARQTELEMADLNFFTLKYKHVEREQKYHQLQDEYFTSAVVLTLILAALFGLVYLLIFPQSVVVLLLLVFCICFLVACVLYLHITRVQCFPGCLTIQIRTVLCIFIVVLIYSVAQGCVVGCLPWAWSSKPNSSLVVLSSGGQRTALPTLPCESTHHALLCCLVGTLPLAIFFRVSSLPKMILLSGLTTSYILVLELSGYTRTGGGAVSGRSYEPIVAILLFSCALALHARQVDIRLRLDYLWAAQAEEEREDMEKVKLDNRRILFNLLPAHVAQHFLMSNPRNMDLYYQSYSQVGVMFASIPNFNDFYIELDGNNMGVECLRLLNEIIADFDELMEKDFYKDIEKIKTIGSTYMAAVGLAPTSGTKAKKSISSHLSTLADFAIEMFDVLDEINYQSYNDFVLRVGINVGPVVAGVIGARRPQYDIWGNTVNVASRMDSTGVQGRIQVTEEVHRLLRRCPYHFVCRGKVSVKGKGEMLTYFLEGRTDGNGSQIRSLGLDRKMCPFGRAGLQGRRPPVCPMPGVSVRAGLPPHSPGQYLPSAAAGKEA
row,SMILES,pIC50
1,O=C(Nc1nnc(-c2ccc(F)cc2)o1)c1cccc(F)c1,4.96
2,O=C(Nc1nnc(C2CCCCC2)o1)c1ccc(F)cc1,4.89
3,O=C(Nc1nnc(C2CCCCC2)o1)c1ccc(Cl)cc1,4.85
4,Cc1ccc(C(=O)Nc2nnc(-c3ccc4c(c3)OCCO4)o2)cc1,4.92
5,CSc1cccc(C(=O)Nc2nnc(-c3ccc4c(c3)OCCO4)o2)c1,5.02
6,O=C(Nc1nnc(C2CCCCC2)o1)c1cccc(F)c1,4.96
7,COc1ccc(C(=O)Nc2nnc(-c3ccc(F)cc3)o2)cc1,4.89
8,O=C(Nc1nnc(-c2ccc(F)cc2)o1)c1ccc(S(=O)(=O)N2CCCCC2)cc1,4.80
9,O=C(Nc1nnc(C2CCCCC2)o1)c1ccccc1,4.60
10,Cc1ccc(C(=O)Nc2nnc(C3CCCCC3)o2)cc1,4.80

# Target: Adenylate cyclase type 2 (Homo sapiens) (UniProt Q08462)
# Experiment: Inhibition of human AC2 expressed in HEK293 cells assessed as PMA-stimulated cAMP accumulation at 30 uM preincubated for 30 mins followed by PMA stimulation and measured after 1 hr by fluorescence assay relative to control
# Assay type: cell-based
# Parameters: scale not given: the % may be the effect or the level left
# Details: not given
# How it was run: as §2
# Sequence of Adenylate cyclase type 2 (Homo sapiens) (Q08462 whole entry): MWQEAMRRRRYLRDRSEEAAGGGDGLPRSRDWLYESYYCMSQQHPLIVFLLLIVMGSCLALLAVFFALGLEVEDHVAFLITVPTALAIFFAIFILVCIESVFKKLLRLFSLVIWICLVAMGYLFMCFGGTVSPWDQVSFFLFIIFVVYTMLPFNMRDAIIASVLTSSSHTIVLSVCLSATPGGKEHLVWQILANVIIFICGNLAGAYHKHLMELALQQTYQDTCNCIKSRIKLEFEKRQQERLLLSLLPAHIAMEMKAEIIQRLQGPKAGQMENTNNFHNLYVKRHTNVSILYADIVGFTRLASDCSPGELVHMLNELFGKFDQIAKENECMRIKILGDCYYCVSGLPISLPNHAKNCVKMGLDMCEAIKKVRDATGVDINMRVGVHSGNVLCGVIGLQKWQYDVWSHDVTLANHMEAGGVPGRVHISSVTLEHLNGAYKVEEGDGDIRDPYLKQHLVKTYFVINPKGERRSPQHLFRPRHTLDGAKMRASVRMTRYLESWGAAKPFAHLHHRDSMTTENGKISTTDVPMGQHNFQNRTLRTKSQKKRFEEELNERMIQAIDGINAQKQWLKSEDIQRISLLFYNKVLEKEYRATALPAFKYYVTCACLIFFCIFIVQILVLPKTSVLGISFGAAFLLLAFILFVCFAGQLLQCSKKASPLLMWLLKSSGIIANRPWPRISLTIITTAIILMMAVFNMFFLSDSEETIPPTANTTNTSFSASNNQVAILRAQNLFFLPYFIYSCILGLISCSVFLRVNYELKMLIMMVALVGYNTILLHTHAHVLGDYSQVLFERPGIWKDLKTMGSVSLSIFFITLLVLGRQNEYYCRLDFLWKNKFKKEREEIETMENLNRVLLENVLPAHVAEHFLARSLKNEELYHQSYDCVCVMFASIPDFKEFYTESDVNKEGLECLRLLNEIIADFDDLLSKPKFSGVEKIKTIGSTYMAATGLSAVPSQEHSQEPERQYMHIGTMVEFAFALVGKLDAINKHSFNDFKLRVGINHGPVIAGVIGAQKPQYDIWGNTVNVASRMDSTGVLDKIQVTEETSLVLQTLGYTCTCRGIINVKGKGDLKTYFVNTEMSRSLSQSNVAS
row,SMILES,Activity
1,O=C(Nc1nnc(-c2ccc3c(c2)CCCC3)o1)c1ccc(Br)cc1,160%
2,Cc1ccc(C(=O)Nc2nnc(-c3ccc4c(c3)OCCO4)o2)cc1,218%
3,Cc1ccc(C(=O)Nc2nnc(-c3ccc(F)cc3)o2)cc1,341%
4,Cc1ccc(C(=O)Nc2nnc(-c3ccc4c(c3)CCCC4)o2)cc1,275%

# Species on record: Homo sapiens
# Experiment: Selectivity ratio of IC50 for human AC8 expressed in HEK293 cells to IC50 for human AC1 expressed in HEK293 cells
# Assay type: cell-based
# Details: not given
row,SMILES,Ratio IC50
1,O=C(Nc1nnc(-c2ccc3c(c2)CCCC3)o1)c1ccccc1,1.1 to 5.6
2,Cc1ccc(C(=O)Nc2nnc(-c3ccc4c(c3)CCCC4)o2)cc1C(F)(F)F,0.5
3,O=C(Nc1nnc(-c2ccc3c(c2)CCCC3)o1)c1ccc(Br)cc1,2.23 to 4.5
4,CC(C)Oc1ccc(C(=O)Nc2nnc(-c3ccc4c(c3)CCCC4)o2)cc1,0.73 to 1.2
5,Cc1ccc(C(=O)Nc2nnc(-c3ccc4c(c3)OCCO4)o2)cc1C,2.6
6,Cc1ccc(C(=O)Nc2nnc(-c3ccc(F)cc3)o2)cc1,> 3.6
7,Cc1ccc(C(=O)Nc2nnc(C3CCCCC3)o2)cc1C(F)(F)F,1.9
8,O=C(Nc1nnc(C2CCCCC2)o1)c1ccc(Br)cc1,2.9
9,Cc1ccc(C(=O)Nc2nnc(-c3ccc4c(c3)CCCC4)o2)cc1,0.79 to 7.4
10,O=C(Nc1nnc(-c2ccc(F)cc2)o1)c1ccc(-c2ccccc2)cc1,2.7
11,Cc1cc(C(=O)Nc2nnc(C3CCCCC3)o2)cc(C(F)(F)F)c1,2.9
